Reference: article PMC5511061 (ACS infectious diseases, 2017)

Experiments:
[1] = tested on: prozyme levels in T. brucei cells; experiment: Western blotting analysis of prozyme expression levels in treated cells; format: cell-based, Trypanosoma brucei; conditions: cells grown 24 h with 1–2 × EC50 of compound versus vehicle
How it was run: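 Bloodstream-form T. brucei treated 24 h with test compound; DMSO vehicle as neutral control and a reference AdoMetDC inhibitor as positive control. Cells harvested, lysed and run on SDS-PAGE. Blots probed with rabbit polyclonal anti-T. brucei prozyme (1000-fold dilution, Tris-buffered saline, 5% blocker). Membrane cut by molecular-weight marker; upper section probed with rabbit anti-BiP (100,000-fold) as loading control. Prozyme compared with vehicle.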

[2] = In vitro metabolic stability in hepatic microsomes, human; format: in vitro ADME; conditions: both
[3] = In vitro metabolic stability in hepatic microsomes, mouse; format: in vitro ADME; conditions: male, CD-1, mouse
[4] = tested on: P-glycoprotein (human MDR1); experiment: MDCKII-hMDR1 monolayer permeability assay; format: in vitro ADME; conditions: dog, MDCK-MDR1
T. brucei cells = experiment: Rescue of cell growth inhibition with spermidine; format: cell-based, Trypanosoma brucei
[5] = tested on: T. brucei brucei Lister 427 bloodstream-form (BSF) cells; experiment: T. brucei cell viability growth assay; format: cell-based, Trypanosoma brucei brucei
[6] = target: T1, human AdoMetDC (HsAdoMetDC) (Homo sapiens, UniProt P17707); experiment: RapidFire-MS end-point AdoMetDC activity assay, human enzyme; format: biochemical
T1 sequence (P17707 1-334): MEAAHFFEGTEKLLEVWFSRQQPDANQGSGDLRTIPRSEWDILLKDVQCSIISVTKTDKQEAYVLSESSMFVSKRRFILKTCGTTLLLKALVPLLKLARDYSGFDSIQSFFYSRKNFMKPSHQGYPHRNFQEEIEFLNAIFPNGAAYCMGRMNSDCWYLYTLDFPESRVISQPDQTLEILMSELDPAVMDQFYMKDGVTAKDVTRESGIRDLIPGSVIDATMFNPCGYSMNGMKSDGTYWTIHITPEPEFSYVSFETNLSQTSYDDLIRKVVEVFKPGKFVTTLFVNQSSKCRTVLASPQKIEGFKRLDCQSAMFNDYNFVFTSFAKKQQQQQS

HsAdoMetDC = conditions: human versus T. brucei enzyme; cited from earlier work

SMILES | Prozyme induction [1] | half-life at 1 μM [2] | half-life at 1 μM [3] | Papp A→B [4] | EC50 (T. brucei cells; Trypanosoma brucei, read-out: T. brucei cell EC50, – Spd) | rescue of cell growth inhibition by spermidine supplementation (T. brucei cells; over 100× EC50 concentrations of compound, 1 mM spermidine) | EC50 fold below measured IC50 on the enzyme [5] | EC50 ([5]; Trypanosoma brucei, 48 h, read-out: T. brucei cell EC50) | IC50 [6] | fold more potent against HsAdoMetDC (HsAdoMetDC)
Cc1nc2c(N)ncnc2n1[C@@H]1O[C@H](CN(C)C/C=C\CN)[C@@H](O)[C@H]1O [Compound 1] | yes | > 1.5 h | > 1.5 h | 1.1 ×10⁻⁶ cm/s | 0.3 nM | full rescue | 100 fold | 1.8 nM | 110 nM | 
Cl.Cl.Cl.N=C(N)c1cccc(/C=N/N=C(\N)N/N=C/c2cccc(C(=N)N)c2)c1 [CGP 40215A] |  |  |  |  |  |  |  |  |  | 500 fold
